Test results as given in ChEMBL document CHEMBL1129333, “Synthesis and biological activities of flavonoid derivatives as A3 adenosine receptor antagonists” (J Med Chem, 1996).
Values belong to the molecule of their own block, whether it stands above or below them.

Tests used:
[1] = system: Adenosine A1 receptor (Rattus norvegicus) / A3 receptor (Homo sapiens); assay: Ratio of binding affinities between rA1 and human A3.
Adenosine A2 receptor = Adenosine A2 receptor (Rattus norvegicus, UniProt P29276+P30543); assay: Binding affinity at Adenosine A2 receptor in rat striatal membranes by [3H]-CGS- 21680 displacement.; format: cell membranes, Striatum, Membrane
Method in brief: (§1)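 Rat striatal membranes, prepared with adenosine deaminase (3 units/mL) including a 30 min, 30 °C preincubation, ADA also present during radioligand incubation; [3H]CGS 21680 displacement. Test compounds from DMSO stocks, final DMSO ≤1%, at least five concentrations spanning 3 orders of magnitude.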

Adenosine receptor A3 [2] = molecular target: T1, Adenosine receptor A3 (Homo sapiens, UniProt P0DMS8); assay: Binding affinity against human adenosine A3 receptor in HEK293 cells using [125I]AB-MECA […] radioligand.; format: cell-based
T1 sequence (P0DMS8 whole entry): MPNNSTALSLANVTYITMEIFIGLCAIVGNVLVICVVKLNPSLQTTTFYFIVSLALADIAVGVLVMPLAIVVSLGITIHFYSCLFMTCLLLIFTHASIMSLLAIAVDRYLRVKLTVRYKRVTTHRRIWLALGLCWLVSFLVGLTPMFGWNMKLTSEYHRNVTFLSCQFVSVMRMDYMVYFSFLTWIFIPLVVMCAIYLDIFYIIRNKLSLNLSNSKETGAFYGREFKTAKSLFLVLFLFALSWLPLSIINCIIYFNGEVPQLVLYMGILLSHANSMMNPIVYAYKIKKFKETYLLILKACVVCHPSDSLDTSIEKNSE

[3] = molecular target: T2, Adenosine receptor A1 (Rattus norvegicus) (UniProt P25099); assay: Percent displacement against Adenosine A1 receptor in rat brain membranes using [3H]PIA at 10e-4 M; format: cell membranes
T2 sequence (whole entry): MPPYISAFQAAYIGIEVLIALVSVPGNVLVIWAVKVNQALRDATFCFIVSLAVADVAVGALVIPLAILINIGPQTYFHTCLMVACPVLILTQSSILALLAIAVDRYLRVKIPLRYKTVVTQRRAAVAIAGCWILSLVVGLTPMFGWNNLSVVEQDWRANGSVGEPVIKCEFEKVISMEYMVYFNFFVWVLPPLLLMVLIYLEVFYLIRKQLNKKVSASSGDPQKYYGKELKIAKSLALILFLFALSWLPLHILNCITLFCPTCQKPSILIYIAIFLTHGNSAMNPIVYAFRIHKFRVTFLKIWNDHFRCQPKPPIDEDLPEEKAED

[4] = molecular target: T3, Adenosine A2 receptor (Rattus norvegicus) (UniProt P29276+P30543); assay: Percent displacement at 10e-4 M against Adenosine A2 receptor in rat striatal membranes using [3H]-CGS- 21680; format: cell membranes; conditions: Striatum, Membrane
Method in brief: as §1

[5] = molecular target: Adenylate cyclase type 2 (Rattus norvegicus) (UniProt P26769); assay: Percent inhibition against adenylyl cyclase was measured using IB-MECA […] at 10E-7; format: functional; conditions: concentration not given here
Adenylate cyclase type 2 (Rattus norvegicus), sequence (P26769 whole entry): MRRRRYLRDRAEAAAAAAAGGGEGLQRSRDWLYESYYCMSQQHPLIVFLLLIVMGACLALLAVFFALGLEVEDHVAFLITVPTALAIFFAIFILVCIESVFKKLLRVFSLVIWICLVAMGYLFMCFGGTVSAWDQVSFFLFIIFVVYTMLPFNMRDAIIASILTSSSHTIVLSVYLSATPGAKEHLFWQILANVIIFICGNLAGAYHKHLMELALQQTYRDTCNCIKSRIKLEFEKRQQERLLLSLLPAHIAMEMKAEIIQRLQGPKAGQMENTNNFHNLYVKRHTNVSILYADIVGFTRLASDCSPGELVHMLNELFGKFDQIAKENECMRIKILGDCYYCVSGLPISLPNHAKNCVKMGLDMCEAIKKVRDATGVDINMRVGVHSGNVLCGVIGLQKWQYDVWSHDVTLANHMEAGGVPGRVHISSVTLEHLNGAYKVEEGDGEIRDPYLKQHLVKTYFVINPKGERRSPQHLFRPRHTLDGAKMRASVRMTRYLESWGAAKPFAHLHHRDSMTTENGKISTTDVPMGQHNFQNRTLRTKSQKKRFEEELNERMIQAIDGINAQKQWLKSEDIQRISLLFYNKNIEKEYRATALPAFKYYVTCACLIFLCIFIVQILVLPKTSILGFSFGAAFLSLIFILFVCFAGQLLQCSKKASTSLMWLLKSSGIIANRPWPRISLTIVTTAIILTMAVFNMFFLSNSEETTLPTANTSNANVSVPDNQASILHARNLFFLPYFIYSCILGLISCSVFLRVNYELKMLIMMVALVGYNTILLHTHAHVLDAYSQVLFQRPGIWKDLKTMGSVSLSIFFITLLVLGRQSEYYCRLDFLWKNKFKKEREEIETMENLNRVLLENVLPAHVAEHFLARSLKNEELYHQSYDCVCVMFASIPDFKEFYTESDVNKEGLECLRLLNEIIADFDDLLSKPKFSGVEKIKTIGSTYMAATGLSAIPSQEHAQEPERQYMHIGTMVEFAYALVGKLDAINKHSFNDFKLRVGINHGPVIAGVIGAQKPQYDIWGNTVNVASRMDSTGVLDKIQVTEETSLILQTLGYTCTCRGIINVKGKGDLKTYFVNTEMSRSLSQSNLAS
Method in brief: (§2)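 Membranes from CHO cells stably expressing rat A3 receptor (grown in F-12, 10% FBS, 37 °C, 5% CO2); [α-32P]ATP added with 1 μM forskolin and papaverine as phosphodiesterase inhibitor.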

Adenosine receptor A3 [6] = molecular target: T4, Adenosine receptor A3 (Rattus norvegicus, UniProt P28647); assay: (§3) Binding affinity for [125I]AB-MECA against rat Adenosine A3 receptor
T4 sequence (P28647 whole entry): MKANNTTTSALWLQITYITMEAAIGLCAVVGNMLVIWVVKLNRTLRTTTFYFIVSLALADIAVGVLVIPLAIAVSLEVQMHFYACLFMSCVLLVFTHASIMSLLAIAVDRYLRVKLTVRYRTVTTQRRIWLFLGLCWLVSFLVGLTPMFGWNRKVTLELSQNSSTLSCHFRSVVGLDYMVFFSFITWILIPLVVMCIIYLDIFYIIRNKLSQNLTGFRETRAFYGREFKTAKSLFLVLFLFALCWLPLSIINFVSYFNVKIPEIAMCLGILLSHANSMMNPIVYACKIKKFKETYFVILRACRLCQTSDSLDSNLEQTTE

[7] = molecular target: Adenylate cyclase type 2 (Rattus norvegicus) (UniProt P26769); assay: Percent inhibition against adenylyl cyclase was measured using IB-MECA […] at 10E-6; format: functional; conditions: concentration not given here
Method in brief: as §2

[8] = molecular target: T5, Adenosine receptor A3 (Homo sapiens) (UniProt P0DMS8); assay: Binding affinity against human Adenosine A3 receptor in HEK293 cells using [125I]AB-MECA […]; format: cell-based
T5 sequence (whole entry): T1 sequence (P0DMS8 whole entry)
Method in brief: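 Membranes of HEK-293 cells stably expressing human A3 receptor (0.3 mg protein/mL) in 50 mM Tris, 10 mM Mg2+, 1 mM EDTA, pH 8.0, with 0.3 nM [125I]AB-MECA final. Duplicate 1 h incubations at 25 °C, filtration over GF/B, gamma counting; nonspecific binding with 100 μM (R)-PIA; DMSO ≤1%.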

Adenosine receptor A1 = molecular target: T6, Adenosine receptor A1 (Rattus norvegicus, UniProt P25099); assay: Binding affinity at Adenosine A1 receptor in rat brain membranes by [3H]PIA displacement.; format: cell membranes
T6 sequence (P25099 whole entry): T2 sequence (whole entry)

[9] = molecular target: T2, Adenosine receptor A1 (Rattus norvegicus); assay: Percentage inhibition against Adenosine A1 receptor in rat brain membranes using [3H]-PIA; format: cell membranes; set-up: concentration or dose not given beside the values; conditions: concentration not given here
[10] = molecular target: T2, Adenosine receptor A1 (Rattus norvegicus); assay: Percent inhibition at 10e-4 M against Adenosine A1 receptor in rat brain membranes using [3H]-PIA; format: cell membranes
[11] = molecular target: T7, Adenosine receptor A3 (Rattus norvegicus) (UniProt P28647); assay: as §3; conditions: concentration not given here
T7 sequence (whole entry): T4 sequence (P28647 whole entry)

[12] = molecular target: T3, Adenosine A2 receptor (Rattus norvegicus); assay: Percentage inhibition against Adenosine A2 receptor in rat striatal membranes using [3H]-CGS- 21680; format: cell membranes; conditions: Striatum, Membrane, concentration not given here
Method in brief: as §1

[13] = molecular target: T3, Adenosine A2 receptor (Rattus norvegicus); assay: Percent inhibition against Adenosine A2 receptor in rat striatal membranes using [3H]-CGS- 21680; format: cell membranes; conditions: Striatum, Membrane, concentration not given here
Method in brief: as §1

Ratio [1]: 0.37 | Ki (Adenosine A2 receptor): 11.5 µM
SMILES: COc1c2ccoc2cc2oc(/C=C/c3ccccc3)cc(=O)c12

Ki (Adenosine receptor A3 [2]): 45.5 µM | Ratio [1]: > 4 | Ki (Adenosine A2 receptor): 167 µM | Displacement [3]: < 10%
SMILES: CCOc1c2ccoc2cc2oc(/C=C/C=C/c3ccccc3)cc(=O)c12

Ki (Adenosine A2 receptor): 17.3 µM
SMILES: O=c1c(O)c(-c2ccc(O)cc2O)oc2cc(O)cc(O)c12 [MORIN]

Ratio [1]: 0.15 | Displacement [4]: < 10%
SMILES: COc1cc(OC)c(-c2oc3ccccc3c(=O)c2O)c(OC)c1

Ki (Adenosine A2 receptor): 6.45 µM
SMILES: COc1cc(OC)c2c(=O)c(OC)c(-c3ccccc3)oc2c1

Ki (Adenosine A2 receptor): 33.8 µM | inhibition [5]: 21.2% | Ki (Adenosine receptor A3 [6]): 12.3 µM | inhibition [7]: 40.9%
SMILES: CCOc1c2ccoc2cc2oc(/C=C/c3ccccc3)cc(=O)c12

Ki (Adenosine A2 receptor): 35.6 µM
SMILES: COc1cc(O)c2c(c1)OC(c1ccc(O)cc1)CC2=O (stereo unspecified)

Ki (Adenosine A2 receptor): 26.8 µM
SMILES: CCOc1ccc(-c2oc3cc(OCC)cc(OCC)c3c(=O)c2OCC)c(OCC)c1

Ki (Adenosine receptor A3 [2]): 13 µM
SMILES: CSc1sc(C(=O)NN)c2c1C=CCC2

Ratio [1]: > 40 | Displacement [4]: < 10% | Displacement [3]: < 10%
SMILES: CCOc1ccc(-c2oc3cc(OCC)cc(O)c3c(=O)c2OCC)c(OCC)c1

inhibition ([8]; concentration not given here): 27% | Ratio [1]: < 1 | Displacement [4]: < 10% | Ki (Adenosine receptor A1): 91.9 µM
SMILES: O=C1c2ccccc2OC(c2ccccc2O)C1O (stereo unspecified)

Ki (Adenosine A2 receptor): 17.6 µM
SMILES: O=C1CC(c2ccccc2O)Oc2ccccc21 (stereo unspecified) [2'-HYDROXY-FLAVANONE]

inhibition [9]: 28% | Displacement [4]: < 10%
SMILES: O=c1cc(-c2ccccc2)oc2ccc(Cl)cc12

Ratio [1]: > 8 | Displacement [10]: < 10% | Displacement [4]: < 10% | inhibition [5]: 25.9% | inhibition [11]: 43% | inhibition [7]: 39.2%
SMILES: COc1ccc2c(c1)C(=O)[C@H](O)[C@@H](/C=C/c1ccccc1)O2 (relative stereo)

Ki (Adenosine receptor A3 [2]): 48 µM
SMILES: O=c1ccnc2ccccn12

Ki (Adenosine A2 receptor): 0.966 µM
SMILES: O=c1c(O)c(-c2ccccc2)oc2cc(O)cc(O)c12 [GALANGIN]

Ki (Adenosine A2 receptor): 46.7 µM
SMILES: COc1ccc(-c2oc3cc(OC)cc(OC)c3c(=O)c2OC)c(OC)c1

Ki (Adenosine receptor A3 [2]): 4.59 µM | Displacement [4]: < 10% | Ki (Adenosine receptor A1): 9.09 µM
SMILES: COc1cc2oc(-c3ccc(O)cc3O)c(CC=C(C)C)c(=O)c2c(O)c1/C=C/C(C)C [ARTOCARPIN]

Ki (Adenosine receptor A3 [2]): 19 µM
SMILES: OCCN(CCO)C1=NC(N2CCCCC2)c2nc(N(CCO)CCO)nc(N3CCCCC3)c2N1 (stereo unspecified)

Ki (Adenosine A2 receptor): 3.31 µM | inhibition [5]: 2.2% | Ki (Adenosine receptor A3 [6]): 18.2 µM | inhibition [7]: 19.1%
SMILES: CCOc1cc(OCC)c2c(=O)c(OCC)c(-c3ccccc3)oc2c1

inhibition [9]: 36% | Ki (Adenosine A2 receptor): 42.4 µM
SMILES: COc1c2ccoc2cc2oc(C)cc(=O)c12 [VISNAGIN]

Ki (Adenosine A2 receptor): 63.8 µM
SMILES: CCOc1cc(O)c2c(=O)c(OCC)c(-c3ccccc3)oc2c1

Ki (Adenosine receptor A3 [2]): 11.5 µM | Ki (Adenosine A2 receptor): 25.1 µM | Ki (Adenosine receptor A1): 2.48 µM
SMILES: O=c1c(Cl)c(-c2ccccc2)oc2ccccc12

Ki (Adenosine receptor A3 [2]): 5.24 µM | inhibition [9]: 37% | Displacement [4]: < 10%
SMILES: Cc1cc(C)c(-c2oc3ccc(Cl)cc3c(=O)c2Cl)c(C)c1

Ki (Adenosine receptor A3 [2]): 0.741 µM | Ratio [1]: > 100 | inhibition [9]: 15% | Ki (Adenosine A2 receptor): 54.5 µM
SMILES: O=c1c(Cl)c(-c2ccccc2)oc2ccc(Cl)cc12

SMILES: C=C1C(C)C2C(Cc3ccccc3)NC(=O)C23C(OC(C)=O)/C=C\C(C)(O)CC(C)C/C=C/C3C1O (stereo unspecified)
Ki (Adenosine receptor A3 [2]): 23 µM

Displacement [8]: < 10% | Displacement [4]: < 10% | Displacement [3]: < 10%
SMILES: COc1c2ccoc2cc2oc(/C=C/C=C/c3ccccc3)cc(=O)c12

Ki (Adenosine receptor A3 [2]): 9.18 µM | Ratio [1]: > 20 | Displacement [4]: < 10% | Displacement [3]: < 10%
SMILES: COc1c2ccoc2cc2oc(/C=N/c3ccccc3)cc(=O)c12

Ratio [1]: 3.5
SMILES: CCCOc1cc(OCCC)c2c(=O)c(OCCC)c(-c3ccccc3)oc2c1

Ki (Adenosine receptor A3 [2]): 28 µM
SMILES: Nc1nc2ncc(NCc3ccc(C(=O)NC(CCC(=O)O)C(=O)O)cc3)nc2c(=O)[nH]1 (stereo unspecified)

Ki (Adenosine receptor A3 [2]): 25 µM
SMILES: O=S(=O)(c1cccc2cnccc12)N1CCNCC1

Ki (Adenosine receptor A3 [2]): 22 µM
SMILES: OC12CCCCC1=Nc1ccccc12 (stereo unspecified)

Ki (Adenosine receptor A3 [2]): 42.8 µM | inhibition [12]: 35% | Ki (Adenosine receptor A1): 11.5 µM
SMILES: O=C1CC(c2ccc(O)cc2)Oc2ccccc21 (stereo unspecified) [4'-HYDROXY-FLAVANONE]

Ratio [1]: > 2 | inhibition [13]: 25% | Displacement [3]: < 10%
SMILES: COc1c2ccoc2cc2oc(C=O)cc(=O)c12

Ki (Adenosine A2 receptor): 3.45 µM
SMILES: O=c1cc(-c2ccccc2)oc2ccccc12 [FLAVONE]
